This note sets out measurements from ChEMBL document CHEMBL1275360, “1-Bromo-3-(1',1'-dimethylalkyl)-1-deoxy-Δ(8)-tetrahydrocannabinols: New selective ligands for the cannabinoid CB(2) receptor” (Bioorg Med Chem, 2010).

By Ki is commonly meant the equilibrium dissociation constant of an inhibitor or competing ligand from its target. A lower Ki goes with higher affinity. The term EC50 denotes the concentration at which the effect is half-maximal. Broadly, the Emax is the maximal effect, on the per cent scale that the assay sets.

In test [1] the target is Cannabinoid receptor 1 (Rattus norvegicus, UniProt P20272). Briefly: Displacement of [3H]CP-55940 from CB1 receptor in Sprague-Dawley rat brain membranes after 1 hr by liquid scintillation spectrophotometry. The class given is cell membranes, Membrane. Put shortly: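 Membranes from whole rat brain (CB1) or human CB2-expressing CHO cells (CB2) were incubated 1 hr at 30°C with 1 nM [3H]CP-55,940 and six competitor concentrations (0.1 nM–10 μM). Buffer contained 5 mg/ml BSA, ethanol ≤0.4%. Nonspecific binding was defined with 1 μM CP-55,940. Separation on polyethyleneimine-treated GF/B filters, then scintillation counting. IC50 from log-linear regression, Ki via Cheng-Prusoff; triplicate, 3–6 repeats.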

For test [2], the target named is T1, Cannabinoid receptor 2 (Homo sapiens, UniProt P34972). Briefly: Displacement of [3H]CP-55940 from human CB2 receptor expressed in CHO cells after 1 hr by liquid scintillation spectrophotometry. The class given is cell-based. (In a radioligand displacement assay an active substance lowers the binding of a labelled ligand.)
The nature of test [3]: Selectivity ratio of IC50 for CB1 receptor in Sprague-Dawley rat brain membranes to IC50 for human CB2 receptor. Format: cell membranes. To be noted: Membrane.
Test [4] has as its target T1, Cannabinoid receptor 2. Briefly: Agonist activity at human CB2 receptor expressed in CHO cells assessed as stimulation of [35S]GTPgammaS binding after 1.5 hrs by liquid scintillation spectrophotometry. Format: functional, cell-based. Summed up: (§1)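 Membranes from CB2-CHO cells grown in DMEM/Ham F-12 with G418 and 5% fetal calf serum. Reactions used 10 μg membrane protein with 10 μM GDP, 0.1 nM radiolabelled GTPγS, 1 mg/mL BSA and varied drug concentrations in NaCl/EGTA Tris buffer pH 7.4, for 1.5 hr at 30°C. Nonspecific binding (unlabeled GTPγS) subtracted; filtration, scintillation counting. Nonlinear regression; Emax relative to 3 μM CP-55,940; mean ± SEM, ≥3 experiments in triplicate.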

Test [5] addresses T1, Cannabinoid receptor 2. Briefly: Agonist activity at human CB2 receptor expressed in CHO cells assessed as stimulation of [35S]GTPgammaS binding after 1.5 hrs by liquid scintillation spectrophotometry relative to CP-55940. The class given is functional, cell-based. Put shortly:
as §1

Test [6] has as its target Cannabinoid receptor 1 (Homo sapiens, UniProt P21554). Briefly: Binding affinity to CB1 receptor.
For test [7], the target named is T1, Cannabinoid receptor 2. Briefly: Binding affinity to CB2 receptor.

Cannabinoid receptor 1 (Rattus norvegicus, UniProt P20272), sequence (P20272 whole entry): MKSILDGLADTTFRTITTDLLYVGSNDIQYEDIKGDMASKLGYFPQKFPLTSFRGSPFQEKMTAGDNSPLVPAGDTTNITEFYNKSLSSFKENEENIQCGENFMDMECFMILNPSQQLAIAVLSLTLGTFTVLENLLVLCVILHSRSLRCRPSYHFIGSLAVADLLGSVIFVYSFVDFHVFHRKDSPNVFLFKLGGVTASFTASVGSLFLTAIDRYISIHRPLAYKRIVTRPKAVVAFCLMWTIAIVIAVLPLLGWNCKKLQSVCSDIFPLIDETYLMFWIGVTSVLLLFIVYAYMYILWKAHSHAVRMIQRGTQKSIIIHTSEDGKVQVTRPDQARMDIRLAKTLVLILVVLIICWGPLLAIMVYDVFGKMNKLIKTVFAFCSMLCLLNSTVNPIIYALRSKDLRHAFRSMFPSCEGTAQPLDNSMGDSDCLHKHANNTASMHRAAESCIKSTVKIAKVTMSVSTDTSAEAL
T1 sequence (P34972 whole entry): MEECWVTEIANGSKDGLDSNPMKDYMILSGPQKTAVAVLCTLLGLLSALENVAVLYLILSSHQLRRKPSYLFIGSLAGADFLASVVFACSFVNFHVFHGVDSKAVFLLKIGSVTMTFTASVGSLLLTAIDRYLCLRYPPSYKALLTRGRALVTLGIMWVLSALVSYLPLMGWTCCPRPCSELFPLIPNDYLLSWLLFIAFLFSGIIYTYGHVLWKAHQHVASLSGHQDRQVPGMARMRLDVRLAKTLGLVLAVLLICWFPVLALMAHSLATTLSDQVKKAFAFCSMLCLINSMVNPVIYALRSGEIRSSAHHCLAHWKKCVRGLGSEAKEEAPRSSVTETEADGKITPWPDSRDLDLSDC
Cannabinoid receptor 1 (Homo sapiens, UniProt P21554), sequence (P21554 whole entry): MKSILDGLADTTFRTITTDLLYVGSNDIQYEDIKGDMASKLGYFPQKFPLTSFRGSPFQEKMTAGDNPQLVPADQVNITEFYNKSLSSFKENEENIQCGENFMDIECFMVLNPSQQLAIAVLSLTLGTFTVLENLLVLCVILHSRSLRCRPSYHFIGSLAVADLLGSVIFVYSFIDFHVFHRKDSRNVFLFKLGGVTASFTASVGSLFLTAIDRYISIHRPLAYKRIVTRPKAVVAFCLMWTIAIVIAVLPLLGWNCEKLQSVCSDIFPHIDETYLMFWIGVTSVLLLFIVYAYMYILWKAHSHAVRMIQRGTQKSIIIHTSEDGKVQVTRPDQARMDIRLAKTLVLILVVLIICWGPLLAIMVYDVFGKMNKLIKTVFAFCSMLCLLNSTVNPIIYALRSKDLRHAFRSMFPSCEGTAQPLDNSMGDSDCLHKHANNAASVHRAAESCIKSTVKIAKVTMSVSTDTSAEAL

As to `CCCCC(C)(C)c1cc(Br)c2c(c1)OC(C)(C)[C@@H]1CC=C(C)C[C@@H]21`, the Ki on Cannabinoid receptor 1 [1] stood at 1140 nM; on Cannabinoid receptor 2 [2] it was 71 nM. The Ratio Ki in test [3] was determined as 16.
On to `CCCCCCC(C)(C)c1cc(Br)c2c(c1)OC(C)(C)[C@@H]1CC=C(C)C[C@@H]21`, for which the Ki at Cannabinoid receptor 1 [1] came out at 562 nM; on Cannabinoid receptor 2 [2], 34 nM. The Ratio Ki in test [3] is 27. In addition, at Cannabinoid receptor 2 [4], the EC50 was 15 nM. Besides, the Emax on Cannabinoid receptor 2 [5] was 91%.
In the case of `CCCCCCC(C)(C)c1ccc2c(c1)OC(C)(C)[C@@H]1CC=C(CO)C[C@@H]21`, the Ki on Cannabinoid receptor 1 [6] was found to be 1.2 nM; on Cannabinoid receptor 2 [7] it was 0.032 nM.
For `CCCCCC(C)(C)c1cc(Br)c2c(c1)OC(C)(C)[C@@H]1CC=C(C)C[C@@H]21`, the Ki at Cannabinoid receptor 1 [1] was 1440 nM; on Cannabinoid receptor 2 [2] it was 28 nM. In test [3], the Ratio Ki was 52. On Cannabinoid receptor 2 [4], the EC50 was found to be 28.6 nM. Further, at Cannabinoid receptor 2 [5], the maximal response (Emax) came to 92.3%.
With `CCCCCc1cc(Br)c2c(c1)OC(C)(C)[C@@H]1CC=C(C)C[C@@H]21`, the Ki at Cannabinoid receptor 1 [1] was more than 10000 nM; at Cannabinoid receptor 2 [2], 555 nM. Further, the Ratio Ki in test [3] was 18.
As to `CCCCCCC(C)(C)c1ccc2c(c1)OC(C)(C)[C@@H]1CC=C(C)C[C@@H]21`, the values for the Ki on Cannabinoid receptor 1 [6] and on Cannabinoid receptor 2 [7] were 23 nM and 2.9 nM, respectively.
In the case of `CCCC(C)(C)c1cc(Br)c2c(c1)OC(C)(C)[C@@H]1CC=C(C)C[C@@H]21`, the Ki was more than 10000 nM at Cannabinoid receptor 1 [1] and 265 nM on Cannabinoid receptor 2 [2]. For the same compound, the Ratio Ki in test [3] amounted to 38.
The compound `CCCC(C)(C)c1ccc2c(c1)OC(C)(C)[C@@H]1CC=C(C)C[C@@H]21` registered a Ki at Cannabinoid receptor 1 [1] of 677 nM. Besides, the Ratio Ki in test [3] worked out at 294. Further, the EC50 on Cannabinoid receptor 2 [4] was 4 nM. Also, the Emax at Cannabinoid receptor 2 [5] turned out to be 112%.
